What all share (type): functional, cell-based
Assay [1] concerns the target P2Y purinoceptor 6 (Homo sapiens) (UniProt Q15077). The assay is described as follows: Agonist activity at human P2Y6 receptor expressed in human 1321N1 cells assessed as stimulation of PLC-induced [3H]inositol phosphate production at 100 uM after 30 mins by scintillation counting. The gist of the method: (§1)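 Retrovirally generated stable 1321N1 lines labelled 16 h with 1.0 μCi [3H]myo-inositol in inositol-free DMEM. Analogues at 100 μM, 30 min at 37°C in Hepes pH 7.3/HBSS with LiCl. Total [3H]inositol phosphates taken by formic acid extraction and Dowex anion exchange, then scintillation counting. P2Y2 and P2Y4 responses expressed as % of 100 nM UTP; P2Y6 as % of 1 μM UDP. Mean ± S.E.M., ≥3 experiments.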

Assay [2] has as its target T1, P2Y purinoceptor 2 (Homo sapiens, UniProt P41231). The assay is described as follows: Agonist activity at human P2Y2 receptor expressed in human 1321N1 cells assessed as stimulation of PLC-induced [3H]inositol phosphate production after 30 mins by scintillation counting. In a few lines:
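Stable 1321N1 astrocytoma lines made by retroviral expression of the receptor. Cells plated 20,000/well two days ahead and labelled 16 h in serum-free, inositol-free DMEM with 1.0 μCi [3H]myo-inositol. Agonist added in HBSS with 100 mM Hepes pH 7.3 (five-fold stock) and 50 mM LiCl, 30 min at 37°C. Stopped with cold 50 mM formic acid, neutralized, Dowex columns. EC50 by non-linear regression, triplicates, ≥3 experiments.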

For assay [3], the target named is T1, P2Y purinoceptor 2. The assay is described as follows: Agonist activity at human P2Y2 receptor expressed in human 1321N1 cells assessed as stimulation of PLC-induced [3H]inositol phosphate production at 100 uM after 30 mins by scintillation counting relative to UTP. The gist of the method: as §1
The target in assay [4] is P2Y purinoceptor 4 (Homo sapiens) (UniProt P51582). The assay is described as follows: Agonist activity at human P2Y4 receptor expressed in human 1321N1 cells assessed as stimulation of PLC-induced [3H]inositol phosphate production at 100 uM after 30 mins by scintillation counting. The gist of the method: as §1

Molecules are shown by their SMILES. Calls of active or inactive are those of the source. No cut-off for these calls is given here.

Sequence of P2Y purinoceptor 4 (Homo sapiens) (P51582 whole entry): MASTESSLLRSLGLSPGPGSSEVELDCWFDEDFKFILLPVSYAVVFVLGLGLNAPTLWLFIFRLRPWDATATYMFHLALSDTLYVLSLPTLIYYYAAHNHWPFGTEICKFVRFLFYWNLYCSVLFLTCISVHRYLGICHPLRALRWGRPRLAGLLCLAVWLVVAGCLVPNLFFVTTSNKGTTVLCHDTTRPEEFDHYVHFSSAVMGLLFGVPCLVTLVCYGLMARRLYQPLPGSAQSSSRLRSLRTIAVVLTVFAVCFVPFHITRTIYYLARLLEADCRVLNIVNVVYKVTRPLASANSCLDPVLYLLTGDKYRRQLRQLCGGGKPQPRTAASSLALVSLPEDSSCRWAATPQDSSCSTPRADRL
Sequence of P2Y purinoceptor 6 (Homo sapiens) (Q15077 whole entry): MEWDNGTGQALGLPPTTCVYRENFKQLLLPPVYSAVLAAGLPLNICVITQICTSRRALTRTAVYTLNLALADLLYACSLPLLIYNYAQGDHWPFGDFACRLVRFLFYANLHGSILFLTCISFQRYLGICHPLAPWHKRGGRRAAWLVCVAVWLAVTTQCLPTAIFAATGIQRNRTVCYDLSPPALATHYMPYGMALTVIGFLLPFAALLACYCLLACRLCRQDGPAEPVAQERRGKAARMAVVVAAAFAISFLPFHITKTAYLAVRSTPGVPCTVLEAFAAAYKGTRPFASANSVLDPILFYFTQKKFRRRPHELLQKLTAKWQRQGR
T1 sequence (P41231 whole entry): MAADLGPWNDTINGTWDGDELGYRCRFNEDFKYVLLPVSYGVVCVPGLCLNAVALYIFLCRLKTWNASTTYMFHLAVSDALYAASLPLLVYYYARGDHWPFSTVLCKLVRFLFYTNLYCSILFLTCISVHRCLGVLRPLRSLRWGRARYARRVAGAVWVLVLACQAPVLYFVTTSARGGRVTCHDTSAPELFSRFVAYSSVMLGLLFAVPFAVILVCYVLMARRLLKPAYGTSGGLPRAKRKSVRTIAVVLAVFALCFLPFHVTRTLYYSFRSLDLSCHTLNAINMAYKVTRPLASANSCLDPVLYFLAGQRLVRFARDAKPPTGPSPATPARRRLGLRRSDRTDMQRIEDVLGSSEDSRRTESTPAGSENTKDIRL

As for `O=c1ccn([C@@H]2O[C@H](OCP(=O)(O)O)[C@@H](O)[C@H]2O)c(=O)[nH]1`, the result in assay [1] and in assay [4] was inactive. For the same compound, the EC50 on P2Y purinoceptor 2 [2] is greater than 20000 nM. The Emax at P2Y purinoceptor 2 [3] came out at 19%.

Regarding `O=c1ccn([C@@H]2O[C@H](COP(=O)(O)OP(=O)(O)OP(=O)(O)O)[C@@H](O)[C@H]2O)c(=O)[nH]1` [URIDINE TRIPHOSPHATE], the EC50 on P2Y purinoceptor 2 [2] was found to be 20 nM.

Take `O=c1ccn([C@H]2[C@H](O)[C@H](O)[C@]3(CCP(=O)(O)O)C[C@H]23)c(=O)[nH]1`: the half-maximal effective concentration (EC50) on P2Y purinoceptor 2 [2] was 4000 nM.

`Cc1ccc(-c2cn([C@@H]3O[C@H](CCP(=O)(O)O)[C@@H](O)[C@H]3O)c(=O)[nH]c2=O)cc1`: the result in assay [1] and in assay [4] was inactive. The EC50 at P2Y purinoceptor 2 [2] was 1000 nM. Besides, the Emax at P2Y purinoceptor 2 [3] amounted to 41%.

Turning to `O=c1[nH]c(=O)n([C@@H]2O[C@H](CCP(=O)(O)O)[C@@H](O)[C@H]2O)cc1-c1ccc2ccccc2c1`, the result in assay [1] and in assay [4] was inactive. Further, the EC50 at P2Y purinoceptor 2 [2] turned out to be 2100 nM. The Emax on P2Y purinoceptor 2 [3] stood at 54%.

As to `O=c1[nH]c(=O)n([C@@H]2O[C@H](CCP(=O)(O)O)[C@@H](O)[C@H]2O)cc1-c1ccccc1`, the result in assay [1] and in assay [4] was inactive. Besides, the EC50 on P2Y purinoceptor 2 [2] amounted to 1500 nM. For the same compound, at P2Y purinoceptor 2 [3], the Emax is 53%.

In the case of `O=c1[nH]c(=O)n([C@@H]2O[C@H](CCP(=O)(O)O)[C@@H](O)[C@H]2O)cc1-c1csc2ccccc12`, the result in assay [1] and in assay [4] was inactive. The concentration giving a half-maximal response (EC50) on P2Y purinoceptor 2 [2] was greater than 20000 nM. Moreover, the Emax at P2Y purinoceptor 2 [3] amounted to 45%.

For `O=c1[nH]c(=O)n([C@@H]2O[C@H](CCP(=O)(O)O)[C@@H](O)[C@H]2O)cc1/C=C/c1ccccc1`, the outcome in assay [1] and in assay [4] was inactive. The EC50 at P2Y purinoceptor 2 [2] was 3100 nM. The Emax on P2Y purinoceptor 2 [3] was 41%.

`O=c1ccn([C@@H]2O[C@H](CCP(=O)(O)O)[C@@H](O)[C@H]2O)c(=O)[nH]1`: the concentration giving a half-maximal response (EC50) at P2Y purinoceptor 2 [2] was 5100 nM. Also, at P2Y purinoceptor 2 [3], the Emax is 32%.

Take `O=c1ccn([C@@H]2O[C@H](COP(=O)(O)OP(=O)(O)O)[C@@H](O)[C@H]2O)c(=O)[nH]1`: in assay [1], the result was inactive.

For `O=c1ccn([C@@H]2O[C@H](CCP(=O)(O)O)[C@@H](O)[C@H]2Cl)c(=O)[nH]1`, the outcome in assay [1] and in assay [4] was inactive. Besides, the EC50 on P2Y purinoceptor 2 [2] was greater than 20000 nM. Further, the Emax at P2Y purinoceptor 2 [3] was 9%.

With `O=c1[nH]c(=O)n([C@@H]2O[C@H](CCP(=O)(O)O)[C@@H](O)[C@H]2O)cc1-c1ccco1`, the result in assay [1] and in assay [4] was inactive. On P2Y purinoceptor 2 [2], the EC50 was found to be 700 nM. Moreover, the Emax on P2Y purinoceptor 2 [3] worked out at 45%.

`O=c1[nH]c(=O)n([C@@H]2O[C@H](CCP(=O)(O)O)[C@@H](O)[C@H]2O)cc1-c1cccs1`: the result in assay [1] and in assay [4] was inactive. Besides, the EC50 at P2Y purinoceptor 2 [2] worked out at 500 nM. Further, on P2Y purinoceptor 2 [3], the Emax worked out at 35%.

Consider `O=c1[nH]c(=O)n([C@@H]2O[C@H](CCP(=O)(O)O)[C@@H](O)[C@H]2O)cc1-c1ccc(F)cc1`, for which the result in assay [1] and in assay [4] was inactive. On P2Y purinoceptor 2 [2], the EC50 was 400 nM. In addition, the Emax at P2Y purinoceptor 2 [3] was determined as 43%.

Take `N[C@@H]1[C@H](O)[C@@H](CCP(=O)(O)O)O[C@H]1n1ccc(=O)[nH]c1=O`: the outcome in assay [1] and in assay [4] was inactive. Also, the EC50 at P2Y purinoceptor 2 [2] was greater than 20000 nM. Besides, on P2Y purinoceptor 2 [3], the Emax was found to be 9%.

These data come from ChEMBL document CHEMBL1955746, “Synthesis and P2Y₂ receptor agonist activities of uridine 5'-phosphonate analogues” (Bioorg Med Chem, 2012).
